Screening results as filed in PubChem.
Lung fibro prol – blocks proliferation of human lung fibroblasts; LL 47 human lung fibroblast viability, ATP luminescence; stronger effect = lower value; viability, % at 10 µM; hit rate 1.1% among 85,000; AID 719;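 active = viability at or below 50% in the single dose screen; inactive = viability above 50%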;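 also: compound exposure lasted 72 h before the ATP readout; 100% = median luminescence of untreated cell-only wells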
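Times – overnight cell rest, 72 h compound treatment at 37 °C · Test system – human lung fibroblast line LL 47, low passage · Amount – 1,150 cells in each well · Controls – cell-only wells, no compound · Doses – 0.1% DMSO in all compound wells · Measured by – CellTiter-Glo luminescence · Buffer or medium – IMEM plus 15% FBS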
HCT116 bCat-KO – beta-catenin-lacking colon tumor cell growth suppression; HCT116 beta-catenin knockout viability, CellTiter-Glo, 60 h; stronger effect = lower value; viability, % at 10 µM; hit rate 1.5% among 140,000; AID 818;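 active = viability at or under a set limit, the compound median less 4 SD, cut at about 6% in these data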;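 also: 0% = Hyamine 1622 control at 20 µM and 100% = untreated cell control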
H69AR growth 86K – blocks growth of human H69AR lung tumor cells; hit rate 6% among 85,000; AID 598; H69AR lung tumor viability, ATP luminescence, 72 h; stronger effect = lower value; viability, % at 10 µM;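 active = viability at or below 40%; inactive = viability above 40%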;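 also: multidrug resistant small cell line overexpressing MRP-1 efflux transporter; 100% = mean luminescence of untreated control wells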
HUVEC inhibit – human endothelial cell proliferation inhibition; AID 648; viability, % at 10 µM (by protocol); HUVEC proliferation, CellTiter-Glo luminescence, 72 h; stronger effect = lower value; hit rate 1.1% among 86,000;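 active = viability at or below 30%; inactive = viability above 30%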;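 also: 100% = median luminescence of DMSO-only cell control wells on each plate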
HCT116 PTEN-null – growth suppressors of cells with PTEN tumor suppressor deletion. hit rate 1.2% among 140,000. HCT116 PTEN-null viability, CellTiter-Glo, 60 h; stronger effect = lower value. viability, % at 10 µM;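 active = viability at or below a set limit, 4 SD under the median of all tested compounds, cut at about 3.7% in these data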;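 also: PTEN knockout HCT116 line with beta catenin targeted HCT116 as companion control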
Numbers without * were called inactive. The full list was thinned out, with hits kept by preference.

OC(CCCN1CCC(O)(c2ccc(Cl)cc2)CC1)c1ccc(F)cc1 (stereo not drawn) was read as Lung fibro prol 88, HCT116 bCat-KO 0.6*, H69AR growth 86K 81, HUVEC inhibit 116 and HCT116 PTEN-null 0.7*.
CC1(C)CC(=O)C(C=Nc2ccc(Cl)cn2)=C(O)C1 was read as Lung fibro prol 91, HCT116 bCat-KO 82, H69AR growth 86K 103, HUVEC inhibit 96 and HCT116 PTEN-null 91.
For O=C1[C@H]2[C@H]3[C@H](O)[C@H](O)C/C(=N\OC[C@@H](O)COCc4ccco4)[C@@H]3CC[C@H]2C(=O)N1c1ccc(F)cc1F the results were HCT116 bCat-KO 0.3* and HCT116 PTEN-null 79.
Screening O=C(NCc1ccc2c(c1)OCO2)C1CCCN1C(=O)Nc1cccc(Cl)c1 (stereo not drawn) returned Lung fibro prol 103, HCT116 bCat-KO 100, H69AR growth 86K 98, HUVEC inhibit 102 and HCT116 PTEN-null 93.
Cc1ccc(C(=O)Oc2oc(-c3ccco3)nc2C=Nc2ccccc2)cc1 was read as Lung fibro prol 90, HCT116 bCat-KO 93, H69AR growth 86K 39*, HUVEC inhibit 69 and HCT116 PTEN-null 92.
Cc1c(C#N)c(N=CN(C)C)c(C(=O)c2ccc(Br)cc2)n1-c1ccccc1 was read as Lung fibro prol 97, HCT116 bCat-KO 90, H69AR growth 86K 70, HUVEC inhibit 95 and HCT116 PTEN-null 83.
`O=C(NC(c1ccccc1)c1c(O)ccc2ccccc12)c1ccccc1Cl` (stereo not drawn) gave HCT116 bCat-KO 82 and HCT116 PTEN-null 87.
Screening COc1ccc(NC(=O)c2cnc3sccn3c2=O)cc1OC returned Lung fibro prol 106, H69AR growth 86K 91 and HUVEC inhibit 102.
CCCN(Cc1cc2cc(OC)ccc2[nH]c1=O)C(=O)c1ccncc1 was read as Lung fibro prol 85, HCT116 bCat-KO 74, H69AR growth 86K 25*, HUVEC inhibit 80 and HCT116 PTEN-null 66.
CC1CCCCC12NC(=O)N(CC(=O)NC(=O)NCc1ccco1)C2=O (stereo not drawn) was read as HCT116 bCat-KO 94 and HCT116 PTEN-null 104.
Screening CC(/C=N/NC(=O)Cn1cnc2c1c(=O)n(C)c(=O)n2C)=C\c1ccccc1 returned HCT116 bCat-KO 77 and HCT116 PTEN-null 91.
O=C(NNC(=O)c1ccc(SCC2CCCO2)c([N+](=O)[O-])c1)c1ccc(Cl)c([N+](=O)[O-])c1 (stereo not drawn) was read as Lung fibro prol 63, HCT116 bCat-KO 77, H69AR growth 86K 6.1*, HUVEC inhibit 64 and HCT116 PTEN-null 82.
`COc1ccc(N2CCN(Cc3cc(=O)oc4cc(C)c(Cl)cc34)CC2)cc1` gave Lung fibro prol 80, HCT116 bCat-KO 90, H69AR growth 86K 24*, HUVEC inhibit 91 and HCT116 PTEN-null 94.
For COc1ccc(C(=O)/C=C/c2cn(CN3CCN(C)CC3)c3ccccc23)cc1 the results were Lung fibro prol 101, HCT116 bCat-KO 14, H69AR growth 86K 22*, HUVEC inhibit 78 and HCT116 PTEN-null 33.
`O=C(CSc1ncnc2scc(-c3ccc(Cl)cc3)c12)NCc1ccc2c(c1)OCO2` gave HCT116 bCat-KO 89 and HCT116 PTEN-null 62.
For CCC(=O)NC(c1cccs1)c1cc([N+](=O)[O-])c2cccnc2c1O (stereo not drawn) the results were HCT116 bCat-KO 3.0* and HCT116 PTEN-null 5.
For CCCc1nnc(NC(=O)c2c(O)c3cccc4c3n(c2=O)CCC4)s1 the results were Lung fibro prol 97, H69AR growth 86K 6.0* and HUVEC inhibit 108.
`Fc1cc(F)c2nc(Nc3nc4cc5c(cc4s3)OCO5)sc2c1` gave HCT116 bCat-KO 1.3* and HCT116 PTEN-null 6.
For Cc1ccc(S(=O)(=O)/N=C(\CN2CCCCC2)N2CCOCC2)cc1 the results were Lung fibro prol 99, HCT116 bCat-KO 84, H69AR growth 86K 96, HUVEC inhibit 116 and HCT116 PTEN-null 97.
Screening O=C(COC(=O)C1CCN(S(=O)(=O)c2ccc3c(c2)OCCO3)CC1)Nc1cc(C(F)(F)F)ccc1Cl returned HCT116 bCat-KO 90 and HCT116 PTEN-null 95.
Screening CCCCOc1ccc(Br)cc1/C(C)=N/NC1=NCCN1 returned Lung fibro prol 23*, HCT116 bCat-KO 2.4*, H69AR growth 86K 83, HUVEC inhibit 7.1* and HCT116 PTEN-null 2.9*.
CCOC(=O)c1sc(NC(=O)CSc2nc(-c3ccco3)cc(C(F)(F)F)n2)c(C(=O)OC(C)C)c1C was read as Lung fibro prol 95, H69AR growth 86K 91 and HUVEC inhibit 106.
Screening CCSc1ccccc1C(=O)n1nnc2ccccc21 returned Lung fibro prol 86, HCT116 bCat-KO 95, H69AR growth 86K 12*, HUVEC inhibit 81 and HCT116 PTEN-null 98.
For COc1ccccc1-n1cnc(N)c1C(=O)c1ccccc1 the results were Lung fibro prol 73, HCT116 bCat-KO 32, H69AR growth 86K 24*, HUVEC inhibit 68 and HCT116 PTEN-null 27.
Screening CS(=O)(=O)c1nc(-c2cccs2)cc(C(F)(F)F)n1 returned Lung fibro prol 14*, HCT116 bCat-KO 3.3*, H69AR growth 86K 1.5*, HUVEC inhibit 54 and HCT116 PTEN-null 1.3*.
